Data published in ChEMBL document CHEMBL4368943 (J Med Chem, 2019).
Activity calls are given as the source filed them. The calls are words filed in the database; no cut-off is given here.

How the values were obtained:
[1] = target: T1, von Hippel-Lindau disease tumor suppressor/Estrogen receptor/Cullin-2 (Homo sapiens, UniProt P03372+P40337+Q13617); experiment: Protac activity against VHL/cullin2/ERalpha in human T47D cells assessed as ERalpha degradation by measuring ER protein/GAPDH ratio at 5 nM after 4 hrs by Western blot analysis relative to control; type: cell-based
How it was run: (§1)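 T47D cells (DMEM, 10% FBS, passages 3−8) exposed 4 h over a dose series. RIPA lysates, equal protein, 10% SDS-PAGE, anti-ERα Western blot. ERα band density normalized to GAPDH; DC50 derived from the quantified dose–response.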
Target sequence in this assay (P03372 whole entry, looked up): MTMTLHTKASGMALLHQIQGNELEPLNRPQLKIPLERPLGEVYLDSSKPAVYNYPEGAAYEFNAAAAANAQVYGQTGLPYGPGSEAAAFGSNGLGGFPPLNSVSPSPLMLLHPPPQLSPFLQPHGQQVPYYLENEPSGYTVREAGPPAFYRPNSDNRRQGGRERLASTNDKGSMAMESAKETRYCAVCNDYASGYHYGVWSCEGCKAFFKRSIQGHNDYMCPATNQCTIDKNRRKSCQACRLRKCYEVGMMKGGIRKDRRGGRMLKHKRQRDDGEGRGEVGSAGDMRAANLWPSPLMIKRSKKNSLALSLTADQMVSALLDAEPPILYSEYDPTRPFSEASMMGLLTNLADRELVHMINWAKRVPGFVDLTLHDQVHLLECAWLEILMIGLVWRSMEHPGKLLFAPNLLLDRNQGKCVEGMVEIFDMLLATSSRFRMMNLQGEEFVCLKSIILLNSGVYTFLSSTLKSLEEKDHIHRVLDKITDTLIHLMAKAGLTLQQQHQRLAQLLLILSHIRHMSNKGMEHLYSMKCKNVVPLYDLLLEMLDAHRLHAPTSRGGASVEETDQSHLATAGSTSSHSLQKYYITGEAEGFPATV
Target sequence in this assay (P40337 whole entry, looked up): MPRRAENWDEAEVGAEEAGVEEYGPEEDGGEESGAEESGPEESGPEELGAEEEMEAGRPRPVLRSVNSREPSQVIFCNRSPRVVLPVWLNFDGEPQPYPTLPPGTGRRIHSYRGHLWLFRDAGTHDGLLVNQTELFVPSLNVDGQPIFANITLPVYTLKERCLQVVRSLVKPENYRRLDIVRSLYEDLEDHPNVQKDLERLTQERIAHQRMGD
Target sequence in this assay (Q13617 whole entry, looked up): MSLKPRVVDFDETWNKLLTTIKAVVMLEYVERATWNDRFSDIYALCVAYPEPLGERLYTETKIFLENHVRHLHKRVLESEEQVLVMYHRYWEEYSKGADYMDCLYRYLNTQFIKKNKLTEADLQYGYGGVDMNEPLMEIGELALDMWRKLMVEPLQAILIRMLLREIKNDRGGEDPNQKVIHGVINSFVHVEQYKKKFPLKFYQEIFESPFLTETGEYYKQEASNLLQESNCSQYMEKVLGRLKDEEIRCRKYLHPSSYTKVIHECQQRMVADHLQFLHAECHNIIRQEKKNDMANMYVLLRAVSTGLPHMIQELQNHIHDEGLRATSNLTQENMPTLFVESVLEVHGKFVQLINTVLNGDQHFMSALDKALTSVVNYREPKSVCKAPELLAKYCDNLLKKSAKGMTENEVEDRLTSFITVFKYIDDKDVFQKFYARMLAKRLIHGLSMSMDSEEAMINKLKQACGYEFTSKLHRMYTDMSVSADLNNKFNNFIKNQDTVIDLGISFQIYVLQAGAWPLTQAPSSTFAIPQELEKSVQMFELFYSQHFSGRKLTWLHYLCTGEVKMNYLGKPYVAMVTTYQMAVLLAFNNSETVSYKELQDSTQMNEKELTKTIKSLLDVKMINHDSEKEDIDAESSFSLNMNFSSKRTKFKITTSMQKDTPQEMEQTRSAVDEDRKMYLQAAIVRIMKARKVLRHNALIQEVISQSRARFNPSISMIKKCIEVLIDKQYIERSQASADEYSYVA

[2] = target: T1, von Hippel-Lindau disease tumor suppressor/Estrogen receptor/Cullin-2; experiment: Protac activity against VHL/cullin2/ERalpha in human T47D cells assessed as ERalpha degradation by measuring reduction in ER protein level at 30 nM after 1 to 3 hrs by Western blot analysis relative to control; type: cell-based
How it was run: (§2)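 Time course: cells given 30 nM degrader and harvested at time points from 1 h up to 24 h. ERα assessed by Western blot against a GAPDH loading control, with levels taken relative to DMSO.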
Target sequence in this assay (P03372 whole entry, looked up): as the sequence (P03372 whole entry, looked up) above
Target sequence in this assay (P40337 whole entry, looked up): as the sequence (P40337 whole entry, looked up) above
Target sequence in this assay (Q13617 whole entry, looked up): as the sequence (Q13617 whole entry, looked up) above

[3] = target: T1, von Hippel-Lindau disease tumor suppressor/Estrogen receptor/Cullin-2; experiment: Protac activity against VHL/cullin2/ERalpha in human MCF7 cells assessed as ERalpha degradation by measuring ER protein/GADPH ratio at 1000 nM after 4 hrs by Western blot analysis relative to control; type: cell-based
How it was run: (§3)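 MCF-7 cells (DMEM, 10% FBS, passages 3−8) exposed 4 h. Lysed in RIPA with protease inhibitors; equal protein on 10% SDS-PAGE, PVDF, anti-ERα blot. Membranes stripped and reprobed for GAPDH. ERα/GAPDH ratio normalized to DMSO = 100; DC50 from densitometry of the dose series.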
Target sequence in this assay (P03372 whole entry, looked up): as the sequence (P03372 whole entry, looked up) above
Target sequence in this assay (P40337 whole entry, looked up): as the sequence (P40337 whole entry, looked up) above
Target sequence in this assay (Q13617 whole entry, looked up): as the sequence (Q13617 whole entry, looked up) above

[4] = target: T1, von Hippel-Lindau disease tumor suppressor/Estrogen receptor/Cullin-2; experiment: Protac activity against VHL/cullin2/ERalpha in human MCF7 cells assessed as ERalpha degradation by measuring ER protein/GAPDH ratio at 0.1 nM after 4 hrs by Western blot analysis relative to control; type: cell-based; how it was run: as §3
Target sequence in this assay (P03372 whole entry, looked up): as the sequence (P03372 whole entry, looked up) above
Target sequence in this assay (P40337 whole entry, looked up): as the sequence (P40337 whole entry, looked up) above
Target sequence in this assay (Q13617 whole entry, looked up): as the sequence (Q13617 whole entry, looked up) above

[5] = target: T1, von Hippel-Lindau disease tumor suppressor/Estrogen receptor/Cullin-2; experiment: Protac activity against VHL/cullin2/ERalpha in human MCF7 cells assessed as ERalpha degradation by measuring reduction in ER protein level pre-treated with raloxifene for 2 hrs followed by compound exposure at 30 nM for 4 hrs by Western blot analysis; type: cell-based
Target sequence in this assay (P03372 whole entry, looked up): as the sequence (P03372 whole entry, looked up) above
Target sequence in this assay (P40337 whole entry, looked up): as the sequence (P40337 whole entry, looked up) above
Target sequence in this assay (Q13617 whole entry, looked up): as the sequence (Q13617 whole entry, looked up) above

[6] = Inhibition of cell growth in primary human mammary epithelial cells at 10^-13 to 10^-6 M after 4 days by wst-8-based colorimetric analysis; conditions: 96 h
How it was run: (§4)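 Cells seeded at 1500/well overnight, then exposed to graded compound doses for 4 days. Growth read by colorimetric WST-8 assay. GI50 from fitted curves. MCF-7 cells were kept in DMEM, 10% FBS, passages 3−8; human mammary epithelial cells were run the same way.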

[7] = target: T1, von Hippel-Lindau disease tumor suppressor/Estrogen receptor/Cullin-2; experiment: Protac activity against VHL/cullin2/ERalpha in human MCF7 cells assessed as ERalpha degradation by measuring ER protein/GAPDH ratio at 0.03 nM after 4 hrs by Western blot analysis relative to control; type: cell-based; how it was run: as §3
Target sequence in this assay (P03372 whole entry, looked up): as the sequence (P03372 whole entry, looked up) above
Target sequence in this assay (P40337 whole entry, looked up): as the sequence (P40337 whole entry, looked up) above
Target sequence in this assay (Q13617 whole entry, looked up): as the sequence (Q13617 whole entry, looked up) above

[8] = target: T1, von Hippel-Lindau disease tumor suppressor/Estrogen receptor/Cullin-2; experiment: Protac activity against VHL/cullin2/ERalpha in human T47D cells assessed as ERalpha degradation by measuring ER protein/GAPDH ratio at 10 nM after 4 hrs by Western blot analysis relative to control; type: cell-based; how it was run: as §1
[9] = target: T1, von Hippel-Lindau disease tumor suppressor/Estrogen receptor/Cullin-2; experiment: Protac activity against VHL/cullin2/ERalpha in human T47D cells assessed as ERalpha degradation by measuring ER protein/GAPDH ratio at 0.03 nM after 4 hrs by Western blot analysis relative to control; type: cell-based; how it was run: as §1
[10] = target: T1, von Hippel-Lindau disease tumor suppressor/Estrogen receptor/Cullin-2; experiment: Protac activity against VHL/cullin2/ERalpha in human MCF7 cells assessed as ERalpha degradation by measuring ER protein/GAPDH ratio at 300 nM after 4 hrs by Western blot analysis relative to control; type: cell-based; how it was run: as §3
[11] = target: T1, von Hippel-Lindau disease tumor suppressor/Estrogen receptor/Cullin-2; experiment: Protac activity against VHL/cullin2/ERalpha in human MCF7 cells assessed as ERalpha degradation by measuring ER protein/GAPDH ratio at 0.3 nM after 4 hrs by Western blot analysis relative to control; type: cell-based; how it was run: as §3
[12] = target: T1, von Hippel-Lindau disease tumor suppressor/Estrogen receptor/Cullin-2; experiment: Protac activity against VHL/cullin2/ERalpha in human MCF7 cells assessed as ERalpha degradation by measuring ER protein/GADPH ratio at 10 nM after 4 hrs by Western blot analysis relative to control; type: cell-based; how it was run: as §3
[13] = target: T1, von Hippel-Lindau disease tumor suppressor/Estrogen receptor/Cullin-2; experiment: Protac activity against VHL/cullin2/ERalpha in human MCF7 cells assessed as ERalpha degradation by measuring ER protein/GAPDH ratio at 5 nM after 4 hrs by Western blot analysis relative to control; type: cell-based; how it was run: as §3
[14] = target: T1, von Hippel-Lindau disease tumor suppressor/Estrogen receptor/Cullin-2; experiment: Protac activity against VHL/cullin2/ERalpha in human T47D cells assessed as ERalpha degradation by measuring ER protein/GAPDH ratio at 1000 nM after 4 hrs by Western blot analysis relative to control; type: cell-based; how it was run: as §1
[15] = target: T1, von Hippel-Lindau disease tumor suppressor/Estrogen receptor/Cullin-2; experiment: Protac activity against VHL/cullin2/ERalpha in human T47D cells assessed as ERalpha degradation by measuring ER protein/GAPDH ratio at 100 nM after 4 hrs by Western blot analysis relative to control; type: cell-based; how it was run: as §1
[16] = target: T1, von Hippel-Lindau disease tumor suppressor/Estrogen receptor/Cullin-2; experiment: Protac activity against VHL/cullin2/ERalpha in human MCF7 cells assessed as ERalpha degradation by measuring reduction in ER protein level at 30 nM after 3 hrs by Western blot analysis relative to control; type: cell-based; parameters: scale not given: the % may be the effect or the level left; how it was run: as §2
[17] = target: T1, von Hippel-Lindau disease tumor suppressor/Estrogen receptor/Cullin-2; experiment: Protac activity against VHL/cullin2/ERalpha in human MCF7 cells assessed as ERalpha degradation by measuring reduction in ER protein level pre-treated with carfilzomib for 2 hrs followed by compound exposure at 30 nM for 4 hrs by Western blot analysis; type: cell-based
[18] = target: T1, von Hippel-Lindau disease tumor suppressor/Estrogen receptor/Cullin-2; experiment: Protac activity against VHL/cullin2/ERalpha in human MCF7 cells assessed as ERalpha degradation by measuring ER protein/GAPDH ratio at 30 nM after 4 hrs by Western blot analysis relative to control; type: cell-based; how it was run: as §3
MCF7 [19] = experiment: Inhibition of cell growth in human MCF7 cells after 4 days by wst-8-based colorimetric analysis; type: functional; conditions: MCF7, 96 h; how it was run: as §4
MCF7 [20] = experiment: Antiproliferative activity against human MCF7 cells at 10 to 300 nM after 5 days by crystal violet staining based assay; type: functional, cell-based
How it was run: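 MCF-7 cells in DMEM with 10% FBS and penicillin/streptomycin, passages 3−8, exposed to compounds at 10, 100 and 300 nM for 5 days, then fixed and stained with crystal violet.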

[21] = target: T1, von Hippel-Lindau disease tumor suppressor/Estrogen receptor/Cullin-2; experiment: Protac activity against VHL/cullin2/ERalpha in human MCF7 cells assessed as ERalpha degradation after 4 hrs by Western blot analysis; type: cell-based; how it was run: as §3
Target sequence in this assay (P03372 whole entry): as the sequence (P03372 whole entry, looked up) above
Target sequence in this assay (P40337 whole entry): as the sequence (P40337 whole entry, looked up) above
Target sequence in this assay (Q13617 whole entry): as the sequence (Q13617 whole entry, looked up) above

[22] = target: T1, von Hippel-Lindau disease tumor suppressor/Estrogen receptor/Cullin-2; experiment: Protac activity against VHL/cullin2/ERalpha in human T47D cells assessed as ERalpha degradation by measuring reduction in ER protein level at 30 nM after 1 to 24 hrs hrs by Western blot analysis relative to control; type: cell-based; how it was run: as §2
[23] = target: T1, von Hippel-Lindau disease tumor suppressor/Estrogen receptor/Cullin-2; experiment: Protac activity against VHL/cullin2/ERalpha in human T47D cells assessed as ERalpha degradation by measuring ER protein/GAPDH ratio at 30 nM after 4 hrs by Western blot analysis relative to control; type: cell-based; how it was run: as §1
MCF7 [24] = experiment: Inhibition of cell growth in human MCF7 cells after 4 days by wst-8-based colorimetric analysis relative to control; type: functional; how it was run: as §4
MDA-MB-231 = experiment: Inhibition of cell growth in human MDA-MB-231 cells at 10^-13 to 10^-5 M after 4 days by wst-8-based colorimetric analysis; type: functional
[25] = target: T1, von Hippel-Lindau disease tumor suppressor/Estrogen receptor/Cullin-2; experiment: Protac activity against VHL/cullin2/ERalpha in human T47D cells assessed as ERalpha degradation by measuring ER protein/GAPDH ratio at 1 nM after 4 hrs by Western blot analysis relative to control; type: cell-based; how it was run: as §1
[26] = target: T1, von Hippel-Lindau disease tumor suppressor/Estrogen receptor/Cullin-2; experiment: Protac activity against VHL/cullin2/ERalpha in human MCF7 cells assessed as ERalpha degradation by measuring ER protein/GADPH ratio at 1 nM after 4 hrs by Western blot analysis relative to control; type: cell-based; how it was run: as §3
[27] = target: T1, von Hippel-Lindau disease tumor suppressor/Estrogen receptor/Cullin-2; experiment: Protac activity against VHL/cullin2/ERalpha in human T47D cells assessed as ERalpha degradation by measuring ER protein/GAPDH ratio at 0.3 nM after 4 hrs by Western blot analysis relative to control; type: cell-based; how it was run: as §1
[28] = target: T1, von Hippel-Lindau disease tumor suppressor/Estrogen receptor/Cullin-2; experiment: Protac activity against VHL/cullin2/ERalpha in human MCF7 cells assessed as ERalpha degradation by measuring ER protein/GAPDH ratio at 0.6 nM after 4 hrs by Western blot analysis relative to control; type: cell-based; how it was run: as §3
[29] = target: T1, von Hippel-Lindau disease tumor suppressor/Estrogen receptor/Cullin-2; experiment: Protac activity against VHL/cullin2/ERalpha in human T47D cells assessed as ERalpha degradation by measuring ER protein/GAPDH ratio at 300 nM after 4 hrs by Western blot analysis relative to control; type: cell-based; how it was run: as §1
[30] = target: T1, von Hippel-Lindau disease tumor suppressor/Estrogen receptor/Cullin-2; experiment: Protac activity against VHL/cullin2/ERalpha in human T47D cells assessed as ERalpha degradation after 4 hrs by Western blot analysis; type: cell-based; how it was run: as §1
Target sequence in this assay (P03372 whole entry): as the sequence (P03372 whole entry, looked up) above
Target sequence in this assay (P40337 whole entry): as the sequence (P40337 whole entry, looked up) above
Target sequence in this assay (Q13617 whole entry): as the sequence (Q13617 whole entry, looked up) above

[31] = target: T1, von Hippel-Lindau disease tumor suppressor/Estrogen receptor/Cullin-2; experiment: Protac activity against VHL/cullin2/ERalpha in human MCF7 cells assessed as ERalpha degradation by measuring ER protein/GADPH ratio at 100 nM after 4 hrs by Western blot analysis relative to control; type: cell-based; how it was run: as §3
[32] = target: T1, von Hippel-Lindau disease tumor suppressor/Estrogen receptor/Cullin-2; experiment: Protac activity against VHL/cullin2/ERalpha in human T47D cells assessed as ERalpha degradation by measuring ER protein/GAPDH ratio at 0.1 nM after 4 hrs by Western blot analysis relative to control; type: cell-based; how it was run: as §1
[33] = target: T1, von Hippel-Lindau disease tumor suppressor/Estrogen receptor/Cullin-2; experiment: Protac activity against VHL/cullin2/ERalpha in human T47D cells assessed as ERalpha degradation by measuring ER protein/GAPDH ratio at 0.6 nM after 4 hrs by Western blot analysis relative to control; type: cell-based; how it was run: as §1
[34] = target: T1, von Hippel-Lindau disease tumor suppressor/Estrogen receptor/Cullin-2; experiment: Protac activity against VHL/cullin2/ERalpha in human MCF7 cells assessed as ERalpha degradation by measuring reduction in ER protein level at 30 nM after 1 hr by Western blot analysis relative to control; type: cell-based; parameters: scale not given: the % may be the effect or the level left; how it was run: as §2

CCN(CCCCCOCC(=O)N[C@H](C(=O)N1C[C@H](O)C[C@H]1C(=O)N[C@@H](C)c1ccc(-c2scnc2C)cc1)C(C)(C)C)CCOc1ccc(C(=O)c2c(-c3ccc(O)cc3)sc3cc(O)ccc23)cc1
Ratio [1]: 4 | Activity [2]: Active | Ratio [3]: 13 | Ratio [4]: 76 | Activity [5]: inactive | Activity [6]: Non-Toxic | Ratio [7]: 84 | Ratio [8]: 3 | Ratio [9]: 84 | Ratio [10]: 0.3 | Ratio [11]: 28 | Ratio [12]: 0.3 | Ratio [13]: 0.3 | Ratio [14]: 25 | Ratio [15]: 4 | Activity [16]: 100% | Activity [17]: inactive | Ratio [18]: 0.3 | GI50 (MCF7 [19]): 770 pM | Activity (MCF7 [20]): Active | DC50 [21]: 170 pM | Activity [22]: Active | Ratio [23]: 2 | Imax (MCF7 [24]): 57.5% | growth inhibition (GI) (MDA-MB-231): inactive | Ratio [25]: 33 | Ratio [26]: 8 | Ratio [27]: 62 | Ratio [28]: 12 | Ratio [29]: 6 | DC50 [30]: 430 pM | Ratio [31]: 0.3 | Ratio [32]: 73 | Ratio [33]: 58 | Activity [34]: > 80%
